Measurements: ChEMBL document CHEMBL1143745, “Utility of 6-amino-2-thiouracil as a precursor for the synthesis of bioactive pyrimidine derivatives” (2007)

Legend:
Neisseria gonorrhoeae = assay: Antimicrobial activity against Neisseria gonorrhoeae; format: functional
Procedure, shortened: (§1)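 Disk diffusion. A sterile filter-paper disk saturated with a measured quantity of sample is placed on agar heavily seeded with a spore suspension of the test organism. Bacteria are grown on nutrient agar and fungi on Dox's medium. The diameter of the clear inhibition zone around the disk is taken as the inhibitory measure. Ampicillin is the antibacterial reference and nystatin the antifungal reference.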

Bacillus subtilis = assay: Antimicrobial activity against Bacillus subtilis; format: functional; procedure, shortened: as §1
Escherichia coli = assay: Antimicrobial activity against Escherichia coli; format: functional; procedure, shortened: as §1
Enterococcus faecalis = assay: Antimicrobial activity against Streptococcus faecalis; format: functional; procedure, shortened: as §1
Pseudomonas aeruginosa = assay: Antimicrobial activity against Pseudomonas aeruginosa; format: functional; procedure, shortened: as §1
Staphylococcus aureus = assay: Antimicrobial activity against Staphylococcus aureus; format: functional; procedure, shortened: as §1
Candida albicans = assay: Antimicrobial activity against Candida albicans; format: functional; procedure, shortened: as §1
Saccharomyces cerevisiae = assay: Antimicrobial activity against Saccharomyces cerevisiae; format: functional; procedure, shortened: as §1
NCI-H460 [1] = assay: Cytotoxicity against human H460 cells assessed as surviving fraction at 10 ug/ml after 48 hrs by ELISA; format: functional
Procedure, shortened: (§2)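 SRB assay in human liver carcinoma HEPG2 or lung carcinoma H460 cells. Cells are seeded at 10⁴ per well and allowed to attach for 24 h. Compound is added at 0, 1, 2.5, 5 and 10 µg/ml, in triplicate wells per dose, for 48 h continuous exposure at 37 °C in 5% CO₂. Cells are then fixed and stained with sulforhodamine B. Bound dye is recovered in Tris-EDTA and read on an ELISA reader. Surviving fraction is plotted against concentration. Cisplatin is the positive control.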

NCI-H460 [2] = assay: Cytotoxicity against human H460 cells assessed as surviving fraction at 1 ug/ml after 48 hrs by ELISA; format: functional; procedure, shortened: as §2
HepG2 [3] = assay: Cytotoxicity against HEPG2 cells assessed as surviving fraction at 10 ug/ml after 48 hrs by ELISA; format: functional, Homo sapiens; procedure, shortened: as §2
HepG2 [4] = assay: Cytotoxicity against HEPG2 cells assessed as surviving fraction at 2.5 ug/ml after 48 hrs by ELISA; format: functional, Homo sapiens; procedure, shortened: as §2
HepG2 [5] = assay: Cytotoxicity against HEPG2 cells assessed as surviving fraction at 5 ug/ml after 48 hrs by ELISA; format: functional, Homo sapiens; procedure, shortened: as §2
NCI-H460 [6] = assay: Cytotoxicity against human H460 cells assessed as surviving fraction at 5 ug/ml after 48 hrs by ELISA; format: functional; procedure, shortened: as §2
HepG2 [7] = assay: Cytotoxicity against HEPG2 cells assessed as surviving fraction at 1 ug/ml after 48 hrs by ELISA; format: functional, Homo sapiens; procedure, shortened: as §2
NCI-H460 [8] = assay: Cytotoxicity against human H460 cells assessed as surviving fraction at 2.5 ug/ml after 48 hrs by ELISA; format: functional; procedure, shortened: as §2

Compound | inhibition zone (IZ) (Neisseria gonorrhoeae) [mm] | inhibition zone (IZ) (Bacillus subtilis) [mm] | inhibition zone (IZ) (Escherichia coli) [mm] | inhibition zone (IZ) (Enterococcus faecalis) [mm] | inhibition zone (IZ) (Pseudomonas aeruginosa) [mm] | inhibition zone (IZ) (Staphylococcus aureus) [mm] | inhibition zone (IZ) (Candida albicans) [mm] | inhibition zone (IZ) (Saccharomyces cerevisiae) [mm] | Activity (NCI-H460 [1]) | Activity (NCI-H460 [2]) | Activity (HepG2 [3]) | Activity (HepG2 [4]) | Activity (HepG2 [5]) | Activity (NCI-H460 [6]) | Activity (HepG2 [7]) | Activity (NCI-H460 [8])
COC(=O)c1c(-c2ccccc2)nc2[nH]c(=S)[nH]c(=O)c2c1C(=O)OC | 15 | 16 | 16 | 15 | 16 | 16 | 15 | 16 | – | – | – | – | – | – | – | –
COc1ccc(-c2cc(C(=O)c3ccco3)c3c(=O)[nH]c(=S)[nH]c3n2)cc1 | 12 | 11 | 11 | 11 | 11 | 11 | 11 | 12 | – | – | – | – | – | – | – | –
N#Cc1cc(-c2ccccc2)nc2[nH]c(=S)[nH]c(=O)c12 | 12 | 11 | 12 | 12 | 11 | 11 | 12 | 12 | – | – | – | – | – | – | – | –
CC1(C)S[C@@H]2[C@H](NC(=O)[C@H](N)c3ccccc3)C(=O)N2[C@H]1C(=O)O [AMPICILLIN] | 13 | 18 | 11 | 30 | 19 | 20 | – | – | – | – | – | – | – | – | – | –
CCOC(=O)c1cc(-c2ccc(OC)cc2)nc2[nH]c(=S)[nH]c(=O)c12 | – | – | – | – | – | – | – | – | 0.646 | 0.948 | 0.927 | 1 | 0.977 | 0.776 | 1.018 | 0.915
COc1ccc(-c2cc(C(=O)c3cccs3)c3c(=O)[nH]c(=S)[nH]c3n2)cc1 | 14 | 11 | 12 | 12 | 11 | 11 | 12 | 12 | – | – | – | – | – | – | – | –
NYSTATIN | – | – | – | – | – | – | 12 | 11 | – | – | – | – | – | – | – | –
COC(=O)c1c(-c2ccc(OC)cc2)nc2[nH]c(=S)[nH]c(=O)c2c1C(=O)OC | 14 | 14 | 14 | 14 | 14 | 15 | 14 | 14 | 0.743 | 0.962 | 0.709 | 0.823 | 0.786 | 0.808 | 0.895 | 0.887
CCOC(=O)c1cc(-c2ccccc2)nc2[nH]c(=S)[nH]c(=O)c12 | 12 | 11 | 11 | 11 | 11 | 11 | 11 | 12 | – | – | – | – | – | – | – | –
O=C(c1cccs1)c1cc(-c2ccccc2)nc2[nH]c(=S)[nH]c(=O)c12 | 13 | 13 | 13 | 12 | 12 | 12 | 13 | 12 | 0.641 | 0.943 | 0.85 | 1.005 | 0.905 | 0.808 | 1.05 | 0.869
COc1ccc(-c2cc(C#N)c3c(=O)[nH]c(=S)[nH]c3n2)cc1 | – | – | – | – | – | – | – | – | 0.808 | 0.948 | 0.914 | 0.968 | 0.941 | 0.836 | 1.046 | 0.897
CCOC(=O)c1c(-c2ccccc2)nc2[nH]c(=S)[nH]c(=O)c2c1C(=O)OCC | 13 | 12 | 11 | 12 | 13 | 12 | 12 | 11 | 0.72 | 0.855 | 0.805 | 0.914 | 0.841 | 0.771 | 0.968 | 0.827
O=C(c1ccc2ccccc2c1)c1cc(-c2ccccc2)nc2[nH]c(=S)[nH]c(=O)c12 | 12 | 10 | 10 | 11 | 11 | 11 | 10 | 12 | – | – | – | – | – | – | – | –
